Experimental data published in ChEMBL document CHEMBL3603770, “Synthesis and cytotoxic activities of 2-substituted (25R)-spirostan-1,4,6-triene-3-ones via ring-opening/elimination and 'click' strategy” (Bioorg Med Chem Lett, 2015).

Experiments:
Format in all cases: functional, cell-based
[1] = system: HeLa; experiment: Antiproliferative activity against human HeLa cells incubated for 48 hrs by MTT assay
How it was run: (§1)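 Human tumour cells exposed to compounds for 48 h at 37 °C; viability read by MTT. Growth inhibition (%) measured in triplicate at 5, 10, 20, 40, 80 and 160 μM; data as mean ± standard deviation. IC50 calculated from percentage inhibition of cell growth.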

[2] = Antiproliferative activity against human CaSki cells incubated for 48 hrs by MTT assay; settings: Ca-Ski; how it was run: as §1
[3] = system: HepG2; experiment: Antiproliferative activity against human HepG2 cells incubated for 48 hrs by MTT assay; settings: HepG2, 48 h; how it was run: as §1

Compound | IC50 [1] | IC50 [2] | IC50 [3]
CCCCOC1=C[C@@]2(C)C(=CC1=O)C=C[C@H]1[C@@H]3C[C@@H]4O[C@]5(CC[C@@H](C)CO5)[C@@H](C)[C@@H]4[C@@]3(C)CC[C@@H]12 | 71.6 µM | 39.5 µM | 85 µM
COc1ccc(C(=O)Cn2cc(COC3=C[C@@]4(C)C(=CC3=O)C=C[C@H]3[C@@H]5C[C@@H]6O[C@]7(CC[C@@H](C)CO7)[C@@H](C)[C@@H]6[C@@]5(C)CC[C@@H]34)nn2)cc1 | > 100 µM | > 100 µM | > 100 µM
C[C@@H]1CC[C@@]2(OC1)O[C@H]1C[C@H]3[C@@H]4C=CC5=CC(=O)C(OCc6cn(Cc7ccc(Cn8cc(COC9=C[C@@]%10(C)C(=CC9=O)C=C[C@H]9[C@@H]%11C[C@@H]%12O[C@]%13(CC[C@@H](C)CO%13)[C@@H](C)[C@@H]%12[C@@]%11(C)CC[C@@H]9%10)nn8)cc7)nn6)=C[C@]5(C)[C@H]4CC[C@]3(C)[C@H]1[C@@H]2C | > 100 µM | > 100 µM | > 100 µM
CC(C)OC1=C[C@@]2(C)C(=CC1=O)C=C[C@H]1[C@@H]3C[C@@H]4O[C@]5(CC[C@@H](C)CO5)[C@@H](C)[C@@H]4[C@@]3(C)CC[C@@H]12 | > 100 µM | 29.3 µM | 61.3 µM
C[C@@H]1CC[C@@]2(OC1)O[C@H]1C[C@H]3[C@@H]4C=CC5=CC(=O)C(OCc6cn(CC(=O)c7cccc(Br)c7)nn6)=C[C@]5(C)[C@H]4CC[C@]3(C)[C@H]1[C@@H]2C | > 100 µM | > 100 µM | 88.1 µM
C[C@@H]1CC[C@@]2(OC1)O[C@H]1C[C@H]3[C@@H]4C=CC5=CC(=O)C(OCc6cn(Cc7ccccc7)nn6)=C[C@]5(C)[C@H]4CC[C@]3(C)[C@H]1[C@@H]2C | > 100 µM | 10.9 µM | 53.4 µM
CCCOC1=C[C@@]2(C)C(=CC1=O)C=C[C@H]1[C@@H]3C[C@@H]4O[C@]5(CC[C@@H](C)CO5)[C@@H](C)[C@@H]4[C@@]3(C)CC[C@@H]12 | 80.3 µM | 32.1 µM | 61.6 µM
C#CCOC1=C[C@@]2(C)C(=CC1=O)C=C[C@H]1[C@@H]3C[C@@H]4O[C@]5(CC[C@@H](C)CO5)[C@@H](C)[C@@H]4[C@@]3(C)CC[C@@H]12 | 57.4 µM | 23.2 µM | 90.7 µM
COc1ccc(Cn2cc(COC3=C[C@@]4(C)C(=CC3=O)C=C[C@H]3[C@@H]5C[C@@H]6O[C@]7(CC[C@@H](C)CO7)[C@@H](C)[C@@H]6[C@@]5(C)CC[C@@H]34)nn2)cc1 | > 100 µM | 67 µM | 41.8 µM
COC1=C[C@@]2(C)C(=CC1=O)C=C[C@H]1[C@@H]3C[C@@H]4O[C@]5(CC[C@@H](C)CO5)[C@@H](C)[C@@H]4[C@@]3(C)CC[C@@H]12 | > 100 µM | 28.5 µM | 77.1 µM
CC(=O)Cn1cc(COC2=C[C@@]3(C)C(=CC2=O)C=C[C@H]2[C@@H]4C[C@@H]5O[C@]6(CC[C@@H](C)CO6)[C@@H](C)[C@@H]5[C@@]4(C)CC[C@@H]23)nn1 | 48.1 µM | 11.8 µM | 40.2 µM
CCOC(=O)Cn1cc(COC2=C[C@@]3(C)C(=CC2=O)C=C[C@H]2[C@@H]4C[C@@H]5O[C@]6(CC[C@@H](C)CO6)[C@@H](C)[C@@H]5[C@@]4(C)CC[C@@H]23)nn1 | > 100 µM | 68.9 µM | 44 µM
C[C@@H]1CC[C@@]2(OC1)O[C@H]1C[C@H]3[C@@H]4C=CC5=CC(=O)C(OCc6cn(-c7ccccc7)nn6)=C[C@]5(C)[C@H]4CC[C@]3(C)[C@H]1[C@@H]2C | > 100 µM | > 100 µM | > 100 µM
CC(C)COC1=C[C@@]2(C)C(=CC1=O)C=C[C@H]1[C@@H]3C[C@@H]4O[C@]5(CC[C@@H](C)CO5)[C@@H](C)[C@@H]4[C@@]3(C)CC[C@@H]12 | > 100 µM | 33.5 µM | 53.4 µM
C[C@@H]1CC[C@@]2(OC1)O[C@H]1C[C@H]3[C@@H]4C=CC5=CC(=O)C(OCc6cn(CC#N)nn6)=C[C@]5(C)[C@H]4CC[C@]3(C)[C@H]1[C@@H]2C | > 100 µM | > 100 µM | > 100 µM
CCOC1=C[C@@]2(C)C(=CC1=O)C=C[C@H]1[C@@H]3C[C@@H]4O[C@]5(CC[C@@H](C)CO5)[C@@H](C)[C@@H]4[C@@]3(C)CC[C@@H]12 | > 100 µM | > 100 µM | > 100 µM
C[C@@H]1CC[C@@]2(OC1)O[C@H]1C[C@H]3[C@@H]4C=CC5=CC(=O)C(OCc6cn(Cc7ccc(CN=[N+]=[N-])cc7)nn6)=C[C@]5(C)[C@H]4CC[C@]3(C)[C@H]1[C@@H]2C | > 100 µM | > 100 µM | > 100 µM
C[C@@H]1CC[C@@]2(OC1)O[C@H]1C[C@H]3[C@@H]4C=CC5=CC(=O)C(OCc6cn(CC(=O)c7cccc(O)c7)nn6)=C[C@]5(C)[C@H]4CC[C@]3(C)[C@H]1[C@@H]2C | > 100 µM | 9.4 µM | 45.6 µM
C[C@@H]1CC[C@@]2(OC1)O[C@H]1C[C@H]3[C@@H]4C=CC5=CC(=O)C(OCc6cn(CC(=O)c7ccccc7)nn6)=C[C@]5(C)[C@H]4CC[C@]3(C)[C@H]1[C@@H]2C | > 100 µM | 99 µM | 60.2 µM
C[C@@H]1CC[C@@]2(OC1)O[C@H]1C[C@H]3[C@@H]4C=CC5=CC(=O)C(OCc6cn(CC(=O)c7ccc(O)cc7)nn6)=C[C@]5(C)[C@H]4CC[C@]3(C)[C@H]1[C@@H]2C | > 100 µM | 98.7 µM | 52.8 µM
C[C@@H]1CC[C@@]2(OC1)O[C@H]1C[C@H]3[C@@H]4C=CC5=CC(=O)C(OCc6cn(CC(=O)c7ccc(Br)cc7)nn6)=C[C@]5(C)[C@H]4CC[C@]3(C)[C@H]1[C@@H]2C | > 100 µM | > 100 µM | 53.7 µM
Cc1ccc(C(=O)Cn2cc(COC3=C[C@@]4(C)C(=CC3=O)C=C[C@H]3[C@@H]5C[C@@H]6O[C@]7(CC[C@@H](C)CO7)[C@@H](C)[C@@H]6[C@@]5(C)CC[C@@H]34)nn2)cc1 | > 100 µM | > 100 µM | 76.1 µM
